OX1R antag-1: OX1R (human) antagonism. O43613. OX1R-expressing cells, FRET antagonist read-out. inhibition, % at 6.6 µM. 330,000 compounds, 1.8% hits. AID 485270; in the data active = inhibition mostly above about 38%, no sharp cut-off; inactive = mostly below about 40%;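 note: 0% = agonist challenge alone and 100% = reference antagonist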
Target sequence (O43613 whole entry, looked up): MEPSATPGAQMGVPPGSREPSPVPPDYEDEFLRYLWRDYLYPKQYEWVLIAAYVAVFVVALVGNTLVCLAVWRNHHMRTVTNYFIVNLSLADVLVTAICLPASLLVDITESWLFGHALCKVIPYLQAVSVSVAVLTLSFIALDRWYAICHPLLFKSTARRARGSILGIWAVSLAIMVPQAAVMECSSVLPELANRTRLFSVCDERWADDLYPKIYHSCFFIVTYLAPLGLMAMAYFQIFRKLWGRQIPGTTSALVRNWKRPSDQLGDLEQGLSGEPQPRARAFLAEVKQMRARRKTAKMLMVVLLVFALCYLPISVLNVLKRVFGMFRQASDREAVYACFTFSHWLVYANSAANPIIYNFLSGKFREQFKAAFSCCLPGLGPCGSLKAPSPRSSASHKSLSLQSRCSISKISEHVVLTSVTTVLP
GPR7 antagonist: blocks human GPR7 receptor signaling. 290,000 compounds, 1.1% hits. GPR7-expressing cells, fluorescence antagonist assay. inhibition, % at 4.4 µM; in the data active = inhibition above about 16%, passing the limit was not always enough;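 note: cells stimulated with the agonist NPW; 0% = agonist with vehicle and 100% = vehicle without agonist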
CHO parental Ca: counter-screen: ATP calcium response change in parental CHO cells. parental CHO-K1, ATP-induced calcium, Fluo-8 fluorescence. inhibition, % at 5.6 µM. 330,000 compounds, 0.63% hits. AID 463079;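 active = inhibition above that plate's mean sample inhibition plus 3 SD, cut at about 26% in these data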;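 note: 0% = ATP-challenged DMSO wells and 100% = DMSO wells without ATP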
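Material: Parental CHO cells | Reagent: ATP | Compound dosing: Single nominal dose of 5.6 µM per compound | Detection: Intracellular calcium via Fluo-8 no-wash fluorescent dye | Read-out: % inhibition of ATP-induced calcium mobilization | Benchmarks: Low control ATP plus DMSO, high control DMSO only | Replicates: Singlicate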
TAAR1 ag: human TAAR1 agonism. CHO RD-HGA16 TAAR1, Fluo-8 calcium fluorescence; vehicle wells 0%, saturating PEA agonist 100%. activation, % at 3 µM. 360,000 compounds, 0.99% hits. AID 624467;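 active = activation above the mean activation of all test compounds in the run plus 3 SD, cut at about 38% in these data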
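Test system: RD-HGA16 (CHO) cells co-expressing Gα16 and hTAAR1; dosing: one-point dosing at 3 µM (nominal); timing: 17-24 h seeding, 75 min 37 °C dye, 30 min RT; signal: kinetic Fluo-8 calcium fluorescence; read-out basis: % activation relative to PEA EC100 response; controls: DMSO and PEA EC100; replicates: n 1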
TAAR1 antag: antagonists of human TAAR1 | Q96RJ0 | CHO RD-HGA16 TAAR1, Fluo-8 calcium fluorescence, antagonist | inhibition, % at 3 µM | 360,000 compounds, 1.5% hits;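 active = inhibition above a per-plate cutoff, the mean inhibition of test compounds on that plate plus 3 SD, cut at about 49% in these data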;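 note: 0% = DMSO plus EC80 beta-PEA response and 100% = DMSO alone without agonist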
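Test system: hTAAR1-expressing CHO RD-HGA16 cells, Gα16-coupled; Probe or stimulus: EC80 β-phenethylamine stimulus; Compound dosing: single nominal final test compound concentration of 3 µM; Timing: 140 s kinetic read after compound, 140 s after agonist; Signal: Fluo-8 calcium-sensitive fluorescence; Measure: % inhibition of agonist calcium response; Controls: DMSO and EC80 PEA controls.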
OX1R antag-2: antagonists of human orexin 1 receptor; O43613; CHO/OX1R cells, Fluo-8 calcium fluorescence, orexin A; inhibition, % at 5 µM; 330,000 compounds, 0.43% hits;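 active = inhibition above its plate's threshold, mean inhibition of all tested compounds on the plate plus 3 SD, cut at about 37% in these data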;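 note: 0% = orexin A challenge wells and 100% = SB-334867-A antagonist wells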
* marks the source's active call; other numbers are inactive results; · = no result given. The list is not random: actives were taken first. Their share in the collection is about 4.5%.

SMILES | OX1R antag-1 | GPR7 antagonist | CHO parental Ca | TAAR1 ag | TAAR1 antag | OX1R antag-2
CN(C(=O)CC(NC(=O)c1ccccc1Cl)c1ccccc1)c1ccccc1 (centres undefined) | 37 | -12 | -21 | 0 | -5 | -22
COc1cccc(-c2cnc3c(NC(C)=O)cc(-c4cccc(NS(C)(=O)=O)c4)cn23)c1 | · | · | · | 7 | 50* | ·
COc1ccc(-c2noc(CCCC(=O)NCCc3ccccc3)n2)cc1OC | 15 | -6 | -10 | 58* | 3 | -30
CC1CCN(C(=O)c2ncn3c2C(=O)NC[C@H]3C)CC1 | · | · | · | 1 | -10 | ·
CCn1c(SCc2nc(-c3ccc(OC)c(OC)c3)no2)nnc1-c1cccs1 | 45* | -14 | -8 | 17 | -11 | 24
Cc1cc(C(=O)CN2C(=O)C(=O)N(Cc3ccccc3)C2=O)c(C)n1Cc1ccccc1 | 5 | · | 2 | 7 | 18 | 9
CCOC(=O)c1cc(-c2cccc([N+](=O)[O-])c2)on1 | 26 | -17 | 19 | -1 | -12 | 11
Nc1cc(Nc2ccccc2)c2nonc2c1[N+](=O)[O-] | 34 | 3 | 10 | 1 | -26 | -11
c1ccc(CN2CCC(Nc3nc(-c4cccs4)nc4ccccc34)CC2)cc1 | 7 | 20* | -16 | 10 | -22 | -3
COc1ccc(C(OCC(O)CN(C)C2CCCCC2)c2ccc(OC)cc2)cc1 (centres undefined) | 8 | 20* | -19 | 8 | -7 | -13
O=S(=O)(c1ccc(N2CCCC2)cc1)C(F)(F)F | 30 | -4 | 40* | 16 | 24 | -8
CSc1ccc(CN2CCN(Cc3ccc([N+](=O)[O-])cc3)CC2)cc1 | 29 | 31* | -5 | -2 | 3 | -26
Cc1cccc(N2CCN(S(=O)(=O)c3ccc4c(c3)NC(=O)C(C)S4)CC2)c1C (centres undefined) | 30 | -4 | -6 | 0 | 8 | -25
CN(C)CCOc1ccc(-c2c(-c3ccccc3)sc3ccccc23)cc1 | 10 | · | 49* | 27 | 42 | 64*
Cc1noc(C)c1COC(=O)c1ccc2c(c1)OCO2 | 6 | -10 | 1 | 4 | 5 | -5
CNc1nc(-c2ccc3c(c2)CCN3C(=O)c2ccccc2F)cs1 | · | -2 | · | 2 | 53* | ·
O=C(O)c1ccc(-c2cccc(-c3nn4c(=O)cc(N5CCNCC5)nc4s3)c2)cc1 | · | · | · | 5 | -17 | ·
COc1ccc(C(C)(O)c2nc(-c3cccc(C(F)(F)F)c3)cs2)cc1 (centres undefined) | · | · | · | 1 | -3 | ·
c1ccc2c(CSCCc3ccncc3)cccc2c1 | 28 | -8 | -20 | 19 | 24 | -30
CCOC(=O)C1(Cc2ccccc2)CCN(Cc2cccc3c2OCO3)CC1 | 72* | 20 | -16 | 9 | 15 | 8
COc1cc(OC)cc(C(=O)NCC2CCN(C(=O)C(=O)c3cccs3)CC2)c1 | · | · | · | 0 | 0 | ·
O=C(Nc1cccc(Cl)c1)c1ccccc1 | 11 | · | -10 | 4 | 0 | -17
CN(c1cccnc1)c1ccc(NC(=O)Cc2c[nH]c3ccccc23)cc1-c1ccc(F)c(F)c1 | · | · | · | 7 | 24 | ·
O=C(COC(=O)[C@H](Cc1ccccc1)N1C(=O)c2ccccc2C1=O)Nc1ccc2c(c1)OCO2 | 37 | 1 | -1 | 15 | 56* | -1
O=C(Nc1nc2n(n1)C(c1ccccc1)C=C(c1ccccc1)N2)c1ccco1 (centres undefined) | 50* | -11 | -21 | 14 | 33 | -16
SMILES | OX1R antag-1 | GPR7 antagonist | CHO parental Ca | TAAR1 ag | TAAR1 antag | OX1R antag-2
COc1ccc(OC)c(NC(=O)C(C)SCc2nc3sc(C)c(C)c3c(=O)[nH]2)c1 (centres undefined) | 54* | · | -33 | 6 | -2 | 23
COCOCCn1cc(CN2CCS(=O)(=O)N(Cc3ccc(-c4ccc(OC)c(OC)c4)cc3)C(C)C2=O)nn1 (centres undefined) | · | · | · | 4 | 3 | ·
CCCC(=O)Nc1cccc(NC(=O)c2ccc([N+](=O)[O-])cc2Cl)c1 | 62* | -10 | -8 | 2 | 2 | -23
CCN(c1ccccc1)S(=O)(=O)c1ccc(OC)c(NC(=O)CNCCc2ccccc2)c1 | 27 | 5 | 14 | 31 | 55* | -10
CC(C)NC(=O)C1(C)CN(S(C)(=O)=O)CC(=O)N1CCCN1CCOCC1 (centres undefined) | · | · | · | 0 | 1 | ·
Cc1c(C(=O)c2ccc([N+](=O)[O-])cc2)c(=O)n(C)c(=O)n1C | 74* | -13 | -6 | 7 | 0 | -9
COc1ccc(NC(=O)Cn2nnc(-c3ccccc3NS(=O)(=O)c3ccc(OC)cc3)n2)cc1 | 32 | 26* | 39* | 0 | 4 | 30
O=C(Nc1ccc(F)cc1)C1C2CCC3C(CCC21)C3(Cl)Cl (centres undefined) | 14 | 0 | -19 | -1 | 35 | 27
COc1cc(OC)cc(C(=O)Nc2nc(CC(=O)NCc3ccc(F)cc3)cs2)c1 | 22 | · | -22 | 8 | 50* | -10
O=C1c2cccc3c(N4CCCCC4)ccc(c23)C(=O)N1c1ccccn1 | 48 | 4 | 31 | 13 | 6 | 51*
CCN(CC)S(=O)(=O)c1cc(NC(=O)C2CCN(c3ncnc4sc(C)c(C)c34)CC2)ccc1Cl | 23 | · | 7 | 5 | 65* | 14
CN(C)c1ccc2nc3ccc(=[N+](C)C)cc-3sc2c1 | 59* | -4 | -10 | 2 | -1 | 9
Nc1ccc(-c2nc3cc(N)ccc3o2)cc1 | 11 | -9 | -11 | 0 | -9 | -7
CCOc1ccc(/C=N/NC(=O)c2cccc3ccccc23)c(OCC)c1 | · | -20 | · | -1 | -6 | ·
COc1ccc(OC)c(CNn2c(-c3ccccc3F)nc3ccccc3c2=O)c1 | 32 | 0 | -19 | 9 | 29 | -33
CCOc1cccc(C(=O)Nc2cccc(-c3nnc(-c4ccccc4)o3)c2)c1 | 7 | -5 | 0 | 10 | 21 | -21
Cc1nc2ccccc2cc1OCc1ccccc1 | 27 | -3 | 37* | 21 | 12 | 7
CCc1cc(C(=O)NC2CCCc3c2cnn3-c2ccc(F)cc2F)no1 (centres undefined) | · | · | · | -2 | 17 | ·
C=CCn1c(C)cc(C(=O)CSc2nc3ccccc3[nH]2)c1C | 42* | -7 | 21 | 17 | 60* | 46*
CN(C)c1ccc(NC2=C(Cl)C(=O)c3ccccc3C2=O)cc1 | 92* | 6 | 35* | 3 | 66* | 31
Cc1nc2ccc(NC(=O)c3ccc(Cl)s3)cc2s1 | 48* | 0 | 33* | 2 | -18 | 8
CCOC(=O)c1nn(-c2ccc(Cl)cc2)c(=O)c(C#N)c1C | 50* | -12 | 11 | 2 | 1 | -13

Screening data (PubChem BioAssay)
